# According to ChEMBL document CHEMBL4834416, “The Discovery of Novel ACA Derivatives as Specific TRPM2 Inhibitors that Reduce Ischemic Injury Both In Vitro and In Vivo” (J Med Chem, 2021):
# Tests used:
# SH-SY5Y = experiment: Cytotoxicity against human SH-SY5Y cells assessed as toxicity at 30 uM incubated for 24 hrs by CCK-8 assay; format: cell-based
# Procedure, shortened: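 SH-SY5Y cells were seeded at 2 × 10⁴ per well and grown 12 h at 37 °C. They were then treated with compound (1–30 μM) under normoxic, normal-glucose conditions for 24 h. CCK-8 (10%) was added for 2 h at 37 °C and OD450 read. Viability was taken relative to untreated control after blank subtraction, with three replicate wells.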
# [1] = biological target: T1, Transient receptor potential cation channel subfamily M member 8 (Homo sapiens, UniProt Q7Z2W7); experiment: Inhibition of human TRPM8 expressed in HEK293T cells assessed as blocked of menthol-activated current at 10 uM by whole cell patch clamp electrophysiology relative to control; format: cell-based
# T1 sequence (Q7Z2W7 whole entry, looked up, the tested form may be a part): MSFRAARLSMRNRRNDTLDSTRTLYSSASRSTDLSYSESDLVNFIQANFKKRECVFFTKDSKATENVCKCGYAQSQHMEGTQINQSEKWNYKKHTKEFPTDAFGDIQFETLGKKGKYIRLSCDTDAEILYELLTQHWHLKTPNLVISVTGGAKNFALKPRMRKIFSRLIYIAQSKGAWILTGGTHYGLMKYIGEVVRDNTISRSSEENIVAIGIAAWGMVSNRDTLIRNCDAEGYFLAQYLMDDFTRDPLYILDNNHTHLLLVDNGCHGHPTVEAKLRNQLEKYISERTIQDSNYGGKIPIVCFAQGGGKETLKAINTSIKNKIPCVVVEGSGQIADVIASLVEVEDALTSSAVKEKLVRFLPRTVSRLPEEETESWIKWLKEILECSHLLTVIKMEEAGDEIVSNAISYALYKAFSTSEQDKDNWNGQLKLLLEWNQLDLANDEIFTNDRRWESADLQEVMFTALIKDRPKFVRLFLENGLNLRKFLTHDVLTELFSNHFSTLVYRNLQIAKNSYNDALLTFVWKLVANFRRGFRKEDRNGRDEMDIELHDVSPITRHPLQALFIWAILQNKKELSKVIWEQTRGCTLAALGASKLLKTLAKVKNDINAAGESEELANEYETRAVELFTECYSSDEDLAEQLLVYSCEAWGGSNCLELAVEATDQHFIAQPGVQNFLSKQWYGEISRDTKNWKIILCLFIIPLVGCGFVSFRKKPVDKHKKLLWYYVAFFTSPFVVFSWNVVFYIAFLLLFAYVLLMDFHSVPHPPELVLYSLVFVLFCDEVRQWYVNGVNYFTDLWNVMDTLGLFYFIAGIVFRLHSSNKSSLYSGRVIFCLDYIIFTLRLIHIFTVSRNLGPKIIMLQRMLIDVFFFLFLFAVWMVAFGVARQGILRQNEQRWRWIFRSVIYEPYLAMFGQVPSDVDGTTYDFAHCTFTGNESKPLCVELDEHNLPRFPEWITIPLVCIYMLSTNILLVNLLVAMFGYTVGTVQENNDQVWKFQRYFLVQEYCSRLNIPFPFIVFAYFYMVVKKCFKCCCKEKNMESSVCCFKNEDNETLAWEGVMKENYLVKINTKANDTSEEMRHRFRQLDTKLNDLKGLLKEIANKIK
# Procedure, shortened: (§1)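 Whole-cell patch clamp was run at room temperature on HEK293T cells transiently cotransfected with human TRPM8 plus GFP, 24–48 h before recording. ECS was 145 NaCl, 5.6 KCl, 2 MgCl₂, 1.2 CaCl₂, 10 HEPES, pH 7.2. Current was activated with 1 mM menthol, and compound was perfused at least 60 s after it stabilized. Inhibition was calculated relative to stable agonist current minus residual current; n = 3–6.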
# [2] = biological target: T1, Transient receptor potential cation channel subfamily M member 8; experiment: Inhibition of human TRPM8 expressed in HEK293T cells assessed as blocked of menthol-activated current at 3 uM by whole cell patch clamp electrophysiology relative to control; format: cell-based; procedure, shortened: as §1
# Phospholipase A2 [3] = biological target: T2, Phospholipase A2 (Homo sapiens, UniProt P04054); experiment: Inhibition of PLA2 (unknown origin) using soybean phosphatidylcholine as substrate at 10 uM preincubated for 30 mins followed incubated for 60 mins after substrate addition by microplate reader relative to control
# Procedure, shortened: (§2)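 PLA2 (4 μg/L in PBS) was preincubated 30 min at 37 °C with inhibitor in 125 mM Tris. Substrate was then added for 60 min: soybean phosphatidylcholine with Tris, CaCl₂, sodium deoxycholate and 0.5% Triton X-100. Liberated free fatty acids were quantified colorimetrically at OD550. Results are % inhibition versus enzyme without inhibitor, n = 3.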
# Target sequence in this assay (P04054 23-148 limits assumed): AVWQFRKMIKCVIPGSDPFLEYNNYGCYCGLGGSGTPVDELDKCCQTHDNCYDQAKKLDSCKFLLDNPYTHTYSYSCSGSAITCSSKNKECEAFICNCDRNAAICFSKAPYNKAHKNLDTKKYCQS
# Phospholipase A2 [4] = biological target: T2, Phospholipase A2; experiment: Inhibition of PLA2 (unknown origin) using soybean phosphatidylcholine as substrate preincubated for 30 mins followed incubated for 60 mins after substrate addition by microplate reader relative to control; procedure, shortened: as §2
# Target sequence in this assay (P04054 whole entry): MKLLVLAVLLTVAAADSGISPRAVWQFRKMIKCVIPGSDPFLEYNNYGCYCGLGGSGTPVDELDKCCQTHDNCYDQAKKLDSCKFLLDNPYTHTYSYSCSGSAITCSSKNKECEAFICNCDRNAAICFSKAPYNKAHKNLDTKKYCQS
# Phospholipase A2 [5] = biological target: T2, Phospholipase A2; experiment: Inhibition of PLA2 (unknown origin) using soybean phosphatidylcholine as substrate at 3 uM preincubated for 30 mins followed incubated for 60 mins after substrate addition by microplate reader relative to control; procedure, shortened: as §2
# Target sequence in this assay (P04054 23-148 limits assumed): as the sequence (P04054 23-148 limits assumed) above
# [6] = biological target: Transient receptor potential cation channel subfamily M member 2 (Homo sapiens, UniProt O94759); experiment: Inhibition of human TRPM2 expressed in HEK293T cells assessed as suppression of H2O2-induced calcium flux at 1 uM measured after 30 mins by Fluo-3/AM assay; format: cell-based
# Transient receptor potential cation channel subfamily M member 2, sequence (O94759 whole entry): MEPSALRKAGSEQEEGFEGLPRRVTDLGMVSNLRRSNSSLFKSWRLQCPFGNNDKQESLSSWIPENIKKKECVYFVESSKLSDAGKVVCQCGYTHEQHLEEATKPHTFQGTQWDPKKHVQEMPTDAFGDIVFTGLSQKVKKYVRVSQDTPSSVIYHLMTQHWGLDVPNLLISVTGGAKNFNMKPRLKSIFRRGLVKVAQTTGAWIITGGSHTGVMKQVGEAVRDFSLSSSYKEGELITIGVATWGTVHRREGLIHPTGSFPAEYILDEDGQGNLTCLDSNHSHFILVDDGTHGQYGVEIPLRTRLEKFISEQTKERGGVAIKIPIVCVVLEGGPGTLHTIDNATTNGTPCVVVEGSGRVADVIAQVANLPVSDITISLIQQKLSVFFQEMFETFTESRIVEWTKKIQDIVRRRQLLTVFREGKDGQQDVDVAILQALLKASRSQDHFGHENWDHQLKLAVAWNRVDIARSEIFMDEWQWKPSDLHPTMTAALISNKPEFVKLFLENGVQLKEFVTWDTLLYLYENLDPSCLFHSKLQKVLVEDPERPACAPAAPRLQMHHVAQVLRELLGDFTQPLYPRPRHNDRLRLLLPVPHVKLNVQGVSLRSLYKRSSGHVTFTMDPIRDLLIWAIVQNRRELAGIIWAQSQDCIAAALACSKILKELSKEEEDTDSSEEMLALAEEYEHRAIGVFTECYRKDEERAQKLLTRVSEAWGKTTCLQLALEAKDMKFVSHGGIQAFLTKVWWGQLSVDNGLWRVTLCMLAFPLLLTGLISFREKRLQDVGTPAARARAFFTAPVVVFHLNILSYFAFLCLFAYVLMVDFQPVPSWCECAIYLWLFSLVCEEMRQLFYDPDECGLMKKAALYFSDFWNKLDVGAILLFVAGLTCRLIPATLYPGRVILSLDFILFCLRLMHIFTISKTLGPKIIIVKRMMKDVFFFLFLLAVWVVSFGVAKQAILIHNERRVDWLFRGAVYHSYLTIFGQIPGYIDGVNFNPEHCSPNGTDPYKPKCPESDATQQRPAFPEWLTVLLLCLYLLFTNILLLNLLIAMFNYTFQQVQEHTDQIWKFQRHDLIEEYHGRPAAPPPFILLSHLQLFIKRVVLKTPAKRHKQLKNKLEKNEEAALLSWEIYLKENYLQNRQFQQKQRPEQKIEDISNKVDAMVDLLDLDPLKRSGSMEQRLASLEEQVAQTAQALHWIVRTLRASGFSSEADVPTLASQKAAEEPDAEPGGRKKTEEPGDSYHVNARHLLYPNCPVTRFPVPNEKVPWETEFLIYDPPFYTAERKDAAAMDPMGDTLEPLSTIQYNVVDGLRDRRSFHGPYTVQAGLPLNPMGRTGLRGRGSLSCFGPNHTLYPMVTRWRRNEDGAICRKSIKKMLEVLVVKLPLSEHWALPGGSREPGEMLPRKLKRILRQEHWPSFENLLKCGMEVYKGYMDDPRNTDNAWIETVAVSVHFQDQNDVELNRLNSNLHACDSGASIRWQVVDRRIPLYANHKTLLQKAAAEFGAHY
structure (smiles),measurement,setting,value
CCCCCc1ccc(/C=C/C(=O)Nc2ccccc2C(=O)O)cc1,Activity,SH-SY5Y,< 10%
same,inhibition,[1],62.2%
same,inhibition,[2],39.3%
same,inhibition,Phospholipase A2 [3],40.4%
same,IC50,Phospholipase A2 [4],22 µM
same,inhibition,Phospholipase A2 [5],23.4%
same,inhibition,[6],> 45%
